Variants at the floor of the assay were thinned out.

The chains are these.
B1: tRNA (parent)
chain: GUUCCGUUGGCGUAAUGGUAACGCGUCUCCCUCCUAAGGAGAAGACUGCGGGUUCGAGUCCCGUACGGAACG

In the series the parent is B1. Kind of series: yeast fitness relative to wild type (ratio to wild type); higher = fitter; tRNA-Arg(CCU), competitive growth, 37 C, YPD. In a few lines: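 Gene amplicons from the start population and from each of six end populations were read by 100-nucleotide paired-end sequencing. Those end populations came from pooled Saccharomyces cerevisiae strains carrying tRNA-Arg(CCU) gene variants at the native locus, competed in YPD at 37°C for 24 hours. Fitness relative to wild type was worked out from changes in genotype frequencies. Genotypes needed ≥ 100 starting reads, and estimates < 0.5 were set to 0.5.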
For the variant GUUCCGUUGGCGUAAUGGUAACGCGUCUCCUUCCUAAGGAGAAGACGGCGGGUUCGAGUCCCGUACGGAACG [C31U U47G], the yeast fitness was 0.526.

For GUUCCGUUGGCGUAAUGGUAACGCGUCUCCUUCCUAAGGAGAAGACUGCGGGAUCGAGACCCGUACGGAACG [C31U U53A U59A], the yeast fitness is ≤ 0.5.

In the case of GUUCCGUUGGCGUAAUGGUAACGCGUCUCCUUCCUAAGGAGAAGACAGCGUGUUCGAGUCCUGUACGGAACG [C31U U47A G51U C62U], the yeast fitness is ≤ 0.5.

As to GUUCCGUUGGCGUAAUGGUAACGCGUCUCCCACCUAAGGAGAAGACUGCGGGUUUGAGUCCCGUACGGAACG [U32A C55U], the yeast fitness is 0.501.

Take GUUCCGUUGGCGUAAUGGUAACGCGUCUCCCACCUAAGGAGUAGACUGCGGGUUCGAGUCCCGUACGGAACG [U32A A42U]: the yeast fitness came out at 0.861.

For the variant GUUCCGUUGGCGUAAUGGUAACGCGUCUCCCAUCUAAGGAGAAGACUGCGGAUUCGAGUCCCGUACGGAACG [U32A C33U G52A], the yeast fitness was determined as 0.597.

Turning to GUUCCGUUGGCGUAAUGGUAACGCGUCUCCUUCCUAAGGAGAAGACGGCGGGUUCCAGUCCCGUACGGAACG [C31U U47G G56C], the yeast fitness was ≤ 0.5.

As to GUUCCGUUGGCGUAAUGGUAACGCGUCUCCCACCUAAGGAGAAGUCUGCGGGUUCGAGUCCCGUACGGCACG [U32A A45U A69C], the yeast fitness is 0.706.

Regarding GUUCCGUUGGCGUAAUGGUAACGCGUCUCCUUCCAAAGGAGAAGACUGCGCGUUCGAGUCCCGUACGGAACG [C31U U35A G51C], the yeast fitness is ≤ 0.5.

Consider GUUCCGUUGGCGUAAUGGUAACGCGUCUCCCACCUACGGAGAAGACUGCGGGUUCGAGUCCCGUAUGGAACG [U32A A37C C66U], for which the yeast fitness is ≤ 0.5.

Take GUUCCGUUGGCGUAAUGGUAACGCGUCUCCCACCUAACGAGAAGACAGCGGGUUCGAGUCCCGUACGGAACG [U32A G38C U47A]: the yeast fitness is ≤ 0.5.

As to GUUCCGUUGGCGUAAUGGUAACGCGUCUCCCACCUAAGGAGAAGACUGCGGGUUCGAGUCCCGUACGGAUCG [U32A A70U], the yeast fitness is 0.857.

Take GUUCCGUUGGCGUAAUGGUAACGCGUCUCCCCCCUACGGAGAAGACUGCGGGUUCGUGUCCCGUACGGAACG [U32C A37C A57U]: the yeast fitness was ≤ 0.5.

As to GUUCCGUUGGCGUAAUGGUAACGCGUCUCCCACCUAAGGCGAAGACUGCGGGUUCGACUCCCAUACGGAACG [U32A A40C G58C G63A], the yeast fitness was ≤ 0.5.

As for GUUCCGUUGGCGUAAUGGUAACGCGUCUCCCACAUAAGGAGAAGACUGCGGGUUCGAGUCCCGUACGGAACG [U32A C34A], the yeast fitness turned out to be 0.648.

Take GUUCCGUUGGCGUAAUGGUAACGCGUCUCCCACUUAAGGAGAAGACUGCGGGUUCGAGUCCCGUACGGAACG [U32A C34U]: the yeast fitness is 0.531.

For the variant GUUCCGUUGGCGUAAUGGUAACGCGUCUCCUUCCUAAGGAGAAGACUGCGGGAUCGAGUCCCGUACGGAACG [C31U U53A], the yeast fitness came to 0.656.

In the case of GUUCCGUUGGCGUAAUGGUAACGCGUCUCCUUCCUAAGGAGAAGACUGCGGGCUCGAGUCCCGUACGGAACG [C31U U53C], the yeast fitness came to 0.633.

For the variant GUUCCGUUGGCGUAAUGGUAACGCGUCUCCCACCUAAGGAGAAGACUGCGGCUUCGAGUCCCGUACGGAACG [U32A G52C], the yeast fitness was ≤ 0.5.

For GUUCCGUUGGCGUAAUGGUAACGCGUCUCCCACCUCAGGAGAAGACUGCGGGUUCGAGUCCCGUACGGAGCG [U32A A36C A70G], the yeast fitness is ≤ 0.5.

As to GUUCCGUUGGCGUAAUGGUAACGCGUCUCCUUCCUAAGGAGAAGACCGCGGGUUCGAGUCCCGUGCGGUACG [C31U U47C A65G A69U], the yeast fitness was ≤ 0.5.

For the variant GUUCCGUUGGCGUAAUGGUAACGCGUCUCCCAUCUAAGGAGUAGACUGCGGGUUCGAGUACCGUACGGAACG [U32A C33U A42U C60A], the yeast fitness worked out at 0.595.

With GUUCCGUUGGCGUAAUGGUAACGCGUCUCCCACCUACGGAGCAGACUGAGGGAUCGAGUCCCGUACGGAACG [U32A A37C A42C C49A U53A], the yeast fitness is ≤ 0.5.

GUUCCGUUGGCGUAAUGGUAACGCGUCUCCCACGUAAGGAGAAGACUGCGGGUUGGAGUCCCGUACGAACCG [U32A C34G C55G G68A A70C]: the yeast fitness was ≤ 0.5.

As to GUUCCGUUGGCGUAAUGGUAACGCGUCUCCCACCUACGGAGAAGACUGCGGGUUCGAGUACCGUACGGAACG [U32A A37C C60A], the yeast fitness was ≤ 0.5.

GUUCCGUUGGCGUAAUGGUAACGCGUCUCCCACCUAAGGAGAAGAUUGCGGGUUCGAGUCCCCUACGGAACG [U32A C46U G63C]: the yeast fitness was ≤ 0.5.

With GUUCCGUUGGCGUAAUGGUAACGCGUCUCCUUCCUAAGGAGAAGACAGCGUGUUCGAGUCCCGUACGGAACG [C31U U47A G51U], the yeast fitness was ≤ 0.5.

With GUUCCGUUGGCGUAAUGGUAACGCGUCUCCCCCCUAGGGAGAAGACUGCGGGUUAGAGUCCCGUUCGCAACG [U32C A37G C55A A65U G68C], the yeast fitness was found to be 0.575.

Turning to GUUCCGUUGGCGUAAUGGUAACGCGUCUCCCCCCUAAGGGGAAGACUGCGGGUUCGAGUCCGGUACGACACG [U32C A40G C62G G68A A69C], the yeast fitness is ≤ 0.5.

GUUCCGUUGGCGUAAUGGUAACGCGUCUCCCACCUAAGGAGAGGACUGCGGGUUCGAGUCCCGGACGGAACG [U32A A43G U64G]: the yeast fitness was ≤ 0.5.

Consider GUUCCGUUGGCGUAAUGGUAACGCGUCUCCCACCUAAGGAGAAGACUGCGGGUUCGAGUCCCGUACGGCACG [U32A A69C], for which the yeast fitness stood at 0.882.

As for GUUCCGUUGGCGUAAUGGUAACGCGUCUCCCACCUAAGGAGAAGACUGCGGGUUCGAGUCCCGUACGGUACG [U32A A69U], the yeast fitness is 0.958.

For GUUCCGUUGGCGUAAUGGUAACGCGUCUCCCACCUACGGAGAAGACUGCGCGUUCGUGUCCCGUACGGAACG [U32A A37C G51C A57U], the yeast fitness is ≤ 0.5.

In the case of GUUCCGUUGGCGUAAUGGUAACGCGUCUCCCACCUAAGGAGAGGACUGCGGGUUCGAGUCUCGUACGGAACG [U32A A43G C61U], the yeast fitness was ≤ 0.5.

In the case of GUUCCGUUGGCGUAAUGGUAACGCGUCUCCUUCCUAAGGAGAAGACCGCGGGUUCGAGUCCCAUACGGAACG [C31U U47C G63A], the yeast fitness amounted to 0.687.

With GUUCCGUUGGCGUAAUGGUAACGCGUCUCCCACCUAAGAAGAAGACUGCGGGUUCGAAUCAGGUACGGAACG [U32A G39A G58A C61A C62G], the yeast fitness was ≤ 0.5.

Turning to GUUCCGUUGGCGUAAUGGUAACGCGUCUCCUCCAUAAGGAGAAGACUGCGGGUUUGAGUCCCGUACGGAACG [C31U U32C C34A C55U], the yeast fitness was ≤ 0.5.

As for GUUCCGUUGGCGUAAUGGUAACGCGUCUCCCACCUAAGAAGAAGACUGCGGGUUCGAGUCCCAUACGGAACG [U32A G39A G63A], the yeast fitness was ≤ 0.5.

The values above are taken from the RNAGym collection of RNA variant scans (doi:10.1126/science.aae0568).
